Laboratory results: ChEMBL document CHEMBL1150054, “Studies on the synthesis of sesquiterpene lactones, 14. Syntheses of (-)-arbusclin D and (+)-4-EPI-arbusclin D: the stereochemical assignment of arbusclin D” (1992)
The source made the active and inactive calls. No cut-off for these calls is given here.

Experiments:
P388 [1] = test: Growth inhibition of mouse P388 cells at 0.01 ug/mL after 48 hrs relative to control; type: functional; settings: P388, 48 h, read-out: GI
How it was run: (§1)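 P-388 murine lymphocytic leukemia cells incubated with compound 48 h at 37° under humidified 5% CO2; cells counted by Coulter counter. Inhibitory ratio (%) = (1 − (T − C0)/(C − C0)) × 100, where T is the count with compound, C the count without compound and C0 the count at culture start.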

P388 [2] = test: Growth inhibition of mouse P388 cells at 1 ug/mL after 48 hrs relative to control; type: functional; settings: P388, 48 h, read-out: GI; how it was run: as §1
P388 [3] = test: Growth inhibition of mouse P388 cells at 0.1 ug/mL after 48 hrs relative to control; type: functional; settings: P388, 48 h, read-out: GI; how it was run: as §1
Brassica juncea [4] = test: Growth regulatory activity in Brassica juncea assessed as inhibition of root growth at 500 ppm after 10 days; type: functional, organism-based
Cucumis sativus [5] = test: Growth regulatory activity in Cucumis sativus assessed as complete inhibition of stem growth at 1000 ppm after 10 days; type: functional, organism-based
Echinochloa frumentacea [6] = test: Growth regulatory activity in Echinochloa frumentacea assessed as complete inhibition of root growth at 1000 ppm after 10 days; type: functional, organism-based
Brassica juncea [7] = test: Growth regulatory activity in Brassica juncea assessed as complete inhibition of stem growth at 1000 ppm after 10 days; type: functional, organism-based
Brassica juncea [8] = test: Growth regulatory activity in Brassica juncea assessed as complete inhibition of root growth at 1000 ppm after 10 days; type: functional, organism-based
P388 [9] = test: Growth inhibition of mouse P388 cells at 10 ug/mL after 48 hrs relative to control; type: functional; settings: P388, 48 h, read-out: GI; how it was run: as §1
Echinochloa frumentacea [10] = test: Growth regulatory activity in Echinochloa frumentacea assessed as inhibition of root growth at 500 ppm after 10 days; type: functional, organism-based
Echinochloa frumentacea [11] = test: Growth regulatory activity in Echinochloa frumentacea assessed as complete inhibition of stem growth at 1000 ppm after 10 days; type: functional, organism-based
Cucumis sativus [12] = test: Growth regulatory activity in Cucumis sativus assessed as inhibition of root growth at 500 ppm after 10 days; type: functional, organism-based
Echinochloa frumentacea [13] = test: Growth regulatory activity in Echinochloa frumentacea assessed as complete inhibition of root growth at 250 ppm after 10 days; type: functional, organism-based
Brassica juncea [14] = test: Growth regulatory activity in Brassica juncea assessed as inhibition of root growth at 250 ppm after 10 days; type: functional, organism-based
Cucumis sativus [15] = test: Growth regulatory activity in Cucumis sativus assessed as inhibition of stem growth at 250 ppm after 10 days; type: functional, organism-based
Cucumis sativus [16] = test: Growth regulatory activity in Cucumis sativus assessed as complete inhibition of root growth at 100 ppm after 10 days; type: functional, organism-based
Echinochloa frumentacea [17] = test: Growth regulatory activity in Echinochloa frumentacea assessed as complete inhibition of root growth at 500 ppm after 10 days; type: functional, organism-based
Cucumis sativus [18] = test: Growth regulatory activity in Cucumis sativus assessed as complete inhibition of stem growth at 500 ppm after 10 days; type: functional, organism-based
Cucumis sativus [19] = test: Growth regulatory activity in Cucumis sativus assessed as complete inhibition of root growth at 250 ppm after 10 days; type: functional, organism-based
Brassica juncea [20] = test: Growth regulatory activity in Brassica juncea assessed as inhibition of stem growth at 250 ppm after 10 days; type: functional, organism-based
Echinochloa frumentacea [21] = test: Growth regulatory activity in Echinochloa frumentacea assessed as inhibition of stem growth at 500 ppm after 10 days; type: functional, organism-based
Cucumis sativus [22] = test: Growth regulatory activity in Cucumis sativus assessed as complete inhibition of root growth at 1000 ppm after 10 days; type: functional, organism-based
Brassica juncea [23] = test: Growth regulatory activity in Brassica juncea assessed as complete inhibition of root growth at 500 ppm after 10 days; type: functional, organism-based
Brassica juncea [24] = test: Growth regulatory activity in Brassica juncea assessed as inhibition of stem growth at 500 ppm after 10 days; type: functional, organism-based
Cucumis sativus [25] = test: Growth regulatory activity in Cucumis sativus assessed as complete inhibition of root growth at 500 ppm after 10 days; type: functional, organism-based
Brassica juncea [26] = test: Growth regulatory activity in Brassica juncea assessed as complete inhibition of stem growth at 500 ppm after 10 days; type: functional, organism-based
Cucumis sativus [27] = test: Growth regulatory activity in Cucumis sativus assessed as inhibition of stem growth at 100 ppm after 10 days; type: functional, organism-based
Cucumis sativus [28] = test: Growth regulatory activity in Cucumis sativus assessed as inhibition of root growth at 250 ppm after 10 days; type: functional, organism-based
Cucumis sativus [29] = test: Growth regulatory activity in Cucumis sativus assessed as inhibition of root growth at 100 ppm after 10 days; type: functional, organism-based
Echinochloa frumentacea [30] = test: Growth regulatory activity in Echinochloa frumentacea assessed as complete inhibition of stem growth at 500 ppm after 10 days; type: functional, organism-based
Brassica juncea [31] = test: Growth regulatory activity in Brassica juncea assessed as complete inhibition of root growth at 250 ppm after 10 days; type: functional, organism-based
Echinochloa frumentacea [32] = test: Growth regulatory activity in Echinochloa frumentacea assessed as inhibition of stem growth at 250 ppm after 10 days; type: functional, organism-based
Cucumis sativus [33] = test: Growth regulatory activity in Cucumis sativus assessed as complete inhibition of stem growth at 250 ppm after 10 days; type: functional, organism-based
Echinochloa frumentacea [34] = test: Growth regulatory activity in Echinochloa frumentacea assessed as inhibition of root growth at 1000 ppm after 10 days; type: functional, organism-based
Brassica juncea [35] = test: Growth regulatory activity in Brassica juncea assessed as inhibition of root growth at 1000 ppm after 10 days; type: functional, organism-based
Echinochloa frumentacea [36] = test: Growth regulatory activity in Echinochloa frumentacea assessed as inhibition of stem growth at 1000 ppm after 10 days; type: functional, organism-based

COc1cccc2c1C(=O)c1c(O)c3c(c(O)c1C2=O)C[C@@](O)(C(=O)CO)C[C@@H]3O[C@H]1C[C@H](N)[C@H](O)[C@H](C)O1 [DOXORUBICIN]
inhibition of growth at 0.01 µg/mL (P388 [1]): 38%
inhibition of growth at 1 µg/mL (P388 [2]): 105%
inhibition of growth at 0.1 µg/mL (P388 [3]): 99%

C[C@]12CCC[C@@](C)(O)[C@@H]1[C@H]1OC(=O)C(CBr)=C1CC2
Activity (Brassica juncea [4]): Active
Activity (Cucumis sativus [5]): Active
Activity (Echinochloa frumentacea [6]): Active
Activity (Brassica juncea [7]): Active
Activity (Brassica juncea [8]): Active
inhibition of growth at 10 µg/mL (P388 [9]): 102%
Activity (Echinochloa frumentacea [10]): Active
inhibition of growth at 1 µg/mL (P388 [2]): 44%
inhibition of growth at 0.1 µg/mL (P388 [3]): 3%
Activity (Echinochloa frumentacea [11]): Active
Activity (Cucumis sativus [12]): Active

C[C@]12CCC[C@@](C)(O)[C@@H]1[C@H]1OC(=O)C(CCl)=C1CC2
Activity (Echinochloa frumentacea [13]): Active
Activity (Brassica juncea [14]): Active
Activity (Cucumis sativus [15]): Active
Activity (Cucumis sativus [16]): Active
Activity (Echinochloa frumentacea [17]): Active
Activity (Cucumis sativus [18]): Active
Activity (Cucumis sativus [5]): Active
Activity (Cucumis sativus [19]): Active
Activity (Brassica juncea [20]): Active
Activity (Echinochloa frumentacea [21]): Active
Activity (Cucumis sativus [22]): Active
Activity (Echinochloa frumentacea [6]): Active
Activity (Brassica juncea [23]): Active
Activity (Brassica juncea [7]): Active
Activity (Brassica juncea [8]): Active
inhibition of growth at 10 µg/mL (P388 [9]): 103%
inhibition of growth at 1 µg/mL (P388 [2]): 65%
inhibition of growth at 0.1 µg/mL (P388 [3]): 26%
Activity (Brassica juncea [24]): Active
Activity (Echinochloa frumentacea [11]): Active
Activity (Cucumis sativus [25]): Active

C=C1C(=O)O[C@@H]2[C@@H]3[C@](C)(CCC[C@@]3(C)O)CC[C@@H]12 [ARBUSCULIN A]
Activity (Cucumis sativus [15]): Active
Activity (Brassica juncea [26]): Active
Activity (Echinochloa frumentacea [17]): Active
Activity (Cucumis sativus [18]): Active
Activity (Cucumis sativus [5]): Active
Activity (Brassica juncea [20]): Active
Activity (Cucumis sativus [27]): Active
Activity (Cucumis sativus [28]): Active
Activity (Cucumis sativus [22]): Active
Activity (Echinochloa frumentacea [6]): Active
Activity (Brassica juncea [23]): Active
Activity (Brassica juncea [7]): Active
Activity (Cucumis sativus [29]): Active
Activity (Brassica juncea [8]): Active
inhibition of growth at 10 µg/mL (P388 [9]): 101%
inhibition of growth at 1 µg/mL (P388 [2]): 45%
Activity (Echinochloa frumentacea [30]): Active
inhibition of growth at 0.1 µg/mL (P388 [3]): 2%
Activity (Echinochloa frumentacea [11]): Active
Activity (Cucumis sativus [25]): Active
Activity (Brassica juncea [31]): Active
Activity (Cucumis sativus [12]): Active

CC(=O)OCC1=C2CC[C@@]3(C)CCC[C@@](C)(O)[C@@H]3[C@H]2OC1=O
Activity (Echinochloa frumentacea [32]): Active
Activity (Brassica juncea [7]): Active
Activity (Brassica juncea [8]): Active

C[C@@H]1C(=O)O[C@H]2C1CC[C@@]1(C)CCC[C@@](C)(O)[C@H]21 (stereo not given in full)
Activity (Echinochloa frumentacea [17]): Active
Activity (Cucumis sativus [18]): Active
Activity (Cucumis sativus [5]): Active
Activity (Cucumis sativus [19]): Active
Activity (Echinochloa frumentacea [21]): Active
Activity (Cucumis sativus [22]): Active
Activity (Echinochloa frumentacea [6]): Active
Activity (Brassica juncea [23]): Active
Activity (Brassica juncea [7]): Active
Activity (Brassica juncea [8]): Active
Activity (Brassica juncea [24]): Active
Activity (Echinochloa frumentacea [11]): Active
Activity (Cucumis sativus [33]): Active
Activity (Cucumis sativus [25]): Active

C[C@]12CCC[C@@](C)(O)[C@@H]1[C@H]1OC(=O)C(CO)=C1CC2
Activity (Echinochloa frumentacea [34]): Active
Activity (Brassica juncea [35]): Active
Activity (Cucumis sativus [28]): Active
Activity (Cucumis sativus [22]): Active
Activity (Echinochloa frumentacea [36]): Active
Activity (Cucumis sativus [12]): Active
